{
  "source": "paper PMC8891099",
  "about": "(Clinical Pharmacokinetics, 2021)",
  "key": {"[1]": {"tested_on": "patients with CKD and T2D", "details": "corresponding to sustained eGFR decrease ≥ 57%, under finerenone treatment ref 3; cited from earlier work"}, "[2]": {"tested_on": "patients with CKD and T2D", "experiment": "FIDELIO-DKD phase III study, kidney outcome events", "assay_type": "in vivo, human", "details": "finerenone group, 504 of 2833 patients, median follow-up of 2.6 years"}, "[3]": {"tested_on": "patients with CKD and T2D", "experiment": "Parametric time-to-event exposure-response", "assay_type": "in vivo", "details": "Homo sapiens, read-out: EC50 (half-maximal drug effect concentration)", "summary_of_the_method": "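Parametric time-to-event model (Weibull hazard) for the first composite kidney event, with exposure-response as an Emax function driven by central-compartment concentration. Input was individual concentration-time profiles from post-hoc PK estimates, actual dosing history and covariates; typical PK parameters were used for subjects lacking them. Delay and Hill coefficient were tested. Checked by visual predictive checks with observed dropout.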"}, "[4]": {"experiment": "Population pharmacokinetic model of finerenone in FIDELIO-DKD", "assay_type": "in vivo, human", "summary_of_the_method": "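Nonlinear mixed-effects model of sparse plasma levels after oral 10 or 20 mg once daily. Sampling was a month-4 trough plus post-dose samples at any time on yearly visits. Structure: two compartments with equal volumes, transit-compartment absorption and first-order elimination, starting from a phase IIb model. Covariate search used single addition and forward inclusion at p 0.01 and backward deletion at p 0.001.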"}, "[5]": {"details": "covariate parameter, population PK model"}, "[6]": {"details": "inter-individual variability, population PK model"}, "[7]": {"details": "population PK model estimate, FIDELIO-DKD patients"}},
  "data": [
    {"smiles": "CCOc1ncc(C)c2c1[C@H](c1ccc(C#N)cc1OC)C(C(N)=O)=C(C)N2", "note": "[finerenone]", "values": [
      {"measurement": "reduction of secondary endpoint doubling of serum creatinine", "setting": "[1]", "value": 32, "unit": "%"},
      {"measurement": "patients with a kidney event contributing to the composite endpoint", "setting": "[2]", "value": 17.8, "unit": "%"},
      {"measurement": "EC50", "setting": "[3]", "value": 0.166, "unit": "ng/mL"},
      {"measurement": "Effect for Korean subjects on Vc/F", "setting": "[4]; [5]", "value": 1.29},
      {"measurement": "Effect of body weight on Vc/F", "setting": "[4]; [5]", "value": 0.501},
      {"measurement": "Absorption lag time", "setting": "[4]; fixed in population PK model", "value": "0.215 (fixed) h"},
      {"measurement": "Ratio Vp/F and Vc/F", "setting": "[4]; fixed in population PK model", "value": "1 (fixed)"},
      {"measurement": "Relative bioavailaility", "setting": "[4]; fixed in population PK model", "value": "1 (fixed)"},
      {"measurement": "Covariance CL/F × Vc/F", "setting": "[4]; [6]", "value": 0.0442},
      {"measurement": "ω^2 Vc/F", "setting": "[4]; [6]", "value": 0.104},
      {"measurement": "dose linearity of pharmacokinetics", "setting": "[4]; over the investigated dose range (10 and 20 mg once daily)", "value": "dose linear"},
      {"measurement": "Inter-individual variability of CL/F expressed as CV", "setting": "[4]; population PK model", "value": "^aShrinkage was 26.6%, variability expressed as CV: 31.8%"},
      {"measurement": "Inter-individual variability of Vc/F expressed as CV", "setting": "[4]; population PK model", "value": "^bShrinkage was 47.8%, variability expressed as CV: 33.0%"},
      {"measurement": "CL/F", "setting": "[4]; [7]", "value": 29.9, "unit": "L/h"},
      {"measurement": "Q/F", "setting": "[4]; [7]", "value": 0.335, "unit": "L/h"},
      {"measurement": "Vc/F", "setting": "[4]; [7]", "value": 113, "unit": "L"},
      {"measurement": "Ka", "setting": "[4]; population PK model estimate, FIDELIO-DKD patients, oral 10 or 20 mg once daily", "value": 22.5, "unit": "h⁻¹"},
      {"measurement": "σ^2", "setting": "[4]; residual error, population PK model", "value": 0.313}
    ]}
  ]
}
